Screening results deposited in PubChem BioAssay by several laboratories.
NSD2 inh: NSD2 histone methyltransferase inhibitors, primary screen, biochemical, AlphaScreen, single concentration, set 2 | inhibition, % at 12.5 µM | NSD2 peptide methylation, 120 min | 310,000 compounds, 0.54% hits | AID 743445, 2014 | Histone-lysine N-methyltransferase NSD2 (Homo sapiens), O96028; in the data active = inhibition above about 50%
UCH37 DUB inh: inhibitors of human UCH37 deubiquitinase, primary screen, biochemical, Ub-AMC cleavage, fluorescence; 330,000 compounds, 0.33% hits; purified proteasome/UCH37; inhibition, % (concentration not given with the values); Ubiquitin carboxyl-terminal hydrolase isozyme L5 (Homo sapiens), Q9Y5K5; AID 588478, 2011;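 active = mean inhibition over replicate wells above about 20%, limit read from the data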
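Material: human UCH37 enzyme supplied as purified proteasome complex / Amount: 0.15 nM proteasome as dispensed / Buffer or medium: pH 7.4 Tris-HCl (50 mM) with ovalbumin, ATP-MgCl2, DTT / Times: preincubation 30 min, reaction 25 min, room temperature / Technique: AMC fluorescence from Ub-AMC cleavage, excitation 355 nm, emission 460 nm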
Casp6 inh: human caspase-6 inhibitors, primary screen, biochemical, VEID-R110 fluorescence, single point, set 2. purified caspase-6, Z-VEID-R110 cleavage fluorescence. 350,000 compounds, 0.53% hits. inhibition, % at 12.5 µM. P55212. AID 686996, 2013;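 active = mean inhibition across replicates at least about 35%, with every replicate also reaching that limit, limit read from the data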
Target sequence (P55212 24-179 limits assumed): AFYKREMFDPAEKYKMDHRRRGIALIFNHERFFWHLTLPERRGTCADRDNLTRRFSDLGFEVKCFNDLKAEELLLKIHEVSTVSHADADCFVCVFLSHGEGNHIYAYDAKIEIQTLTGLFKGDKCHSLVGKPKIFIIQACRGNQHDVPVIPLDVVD
Target sequence (P55212 194-293 limits assumed): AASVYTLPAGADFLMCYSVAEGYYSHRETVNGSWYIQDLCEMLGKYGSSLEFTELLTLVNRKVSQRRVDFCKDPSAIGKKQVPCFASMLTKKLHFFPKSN
SIRT5 inh: SIRT5 desuccinylase inhibitors, primary screen, biochemical, fluorescence imaging, single point, set 5 | 330,000 compounds, 1.1% hits | inhibition, % at 15 µM | Purified SirT5, succinyl-peptide AMC, trypsin-coupled fluorescence | NAD-dependent protein deacylase sirtuin-5, mitochondrial (Homo sapiens), Q9NXA8; in the data active = inhibition above about 15%
FGF22 binding: binders of human FGF22 protein, primary screen, FGF22 synaptogenesis inhibitor project, biophysical, thermal shift, single point; 340,000 compounds, 1.5% hits; AID 651658, 2012; recombinant FGF22 thermal shift, SYPRO orange fluorescence; percent of sucrose octasulfate shift, DMSO zero; activity (Tm shift, normalised), % at 9.99 µM;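 active = mean Tm shift, scaled 0 neutral to 100 positive control, at about 1.3% or above, every replicate too, limit read from the data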
Target sequence (Q9HCT0 whole entry, looked up): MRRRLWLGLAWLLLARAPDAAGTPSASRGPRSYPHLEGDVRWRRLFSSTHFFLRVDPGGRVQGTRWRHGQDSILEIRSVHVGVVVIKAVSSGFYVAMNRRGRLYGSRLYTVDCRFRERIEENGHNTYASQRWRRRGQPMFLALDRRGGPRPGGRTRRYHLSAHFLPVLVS
A number is an active result; - = inactive; . = no result shown. An excerpt weighted towards active compounds, which were near 2.6% of everything screened.

SMILES	NSD2 inh	UCH37 DUB inh	Casp6 inh	SIRT5 inh	FGF22 binding
COCCN(C(=O)CNC(=O)c1ccco1)C(C(=O)NC1CCCC1)c1ccccc1 (configuration not stated)	-	-	-	-	-
Cc1ccc(C2=NOC(=O)/C2=C\c2ccc(C)o2)cc1	-	-	41	-	-
CN1CCCCN2[C@H](C1)[C@@H](c1ccc(Br)cc1)[C@@H]2CO	.	.	-	-	-
Cc1ccc(C)c2[nH]c(=O)c(CN(Cc3ccco3)C(=S)NCC3CCCO3)cc12 (configuration not stated)	-	-	-	-	43
CC(=NNC(=O)COc1ccc(C(C)(C)C)cc1)c1cc2ccccc2o1	.	-	.	.	.
CC(=O)Nc1ccc(/C(C)=N/NC(=O)c2ccc(CN3CCOCC3)cc2)cc1	-	.	-	35.2	-
Cc1ccc(NC(=O)COC(=O)CCC(=O)c2cccs2)c(C)c1	-	-	-	-	-
CCCn1c(SCC(=O)N2CCCC(C)C2)nnc1-c1ccccn1 (configuration not stated)	-	-	-	24.5	-
C/C(O)=C(/C=NCC(=O)O)C(=O)Nc1nccs1	-	-	-	-	43
O=C(NCc1ccccn1)NC12CC3CC(CC(C3)C1)C2	-	-	.	.	.
CN(C)C(=O)c1cccc(-c2ccccc2[C@@H]2[C@@H](C#N)N(C(=O)C3CC3)[C@@H]2CO)c1	.	.	-	-	-
CCN1CCN(c2ncnc3c2cnn3-c2ccc(Cl)cc2)CC1	.	-	38	-	-
CC(=O)Nc1cccc(C(=O)/C=C/c2ccc(F)cc2)c1	-	-	-	-	-
N#CC1=C(SCC(=O)NC23CC4CC(CC(C4)C2)C3)NC(=O)C(C#N)C12CCCCC2 (configuration not stated)	-	-	-	-	1.9
Cc1c(C=O)c2ccccc2n1CC(=O)NC(C)c1ccccc1 (configuration not stated)	-	-	-	-	43
CC(C)CC(=O)Nc1ccc(-c2nc3ccccc3c(=O)[nH]2)cc1	-	.	-	16	-
CC(=O)Nc1ccc(NC(=S)Nc2ccccc2)cc1	-	-	.	.	.
CN1C(=O)CC(Sc2ccccc2C(=O)O)C1=O (configuration not stated)	-	-	35	-	-
C[C@H]1CN([C@@H](C)CO)S(=O)(=O)c2ccc(C#CC(C)(C)O)cc2O[C@@H]1CN(C)Cc1ccc(F)cc1	.	.	-	16	-
CO[C@@H]1CN(C)C(=O)c2ccc(NC(C)=O)cc2OC[C@H](C)N(C(=O)c2ccccc2)C[C@H]1C	.	.	-	-	-
CCC(=O)N1C[C@@H](C)[C@@H](OC)CN(C)C(=O)c2cc(NC(=O)CC(F)(F)F)ccc2OC[C@@H]1C	.	.	-	21.0	-
O=C(CSc1ncccn1)NN=Cc1cccc([N+](=O)[O-])c1	.	-	.	.	.
CC(C)NC(=O)Nc1cccc2c1O[C@@H](CN(C)Cc1ccc(C(F)(F)F)cc1)[C@@H](C)CN([C@H](C)CO)C2=O	.	.	-	-	-
C=CCn1c(SCCN2CCOCC2)nc2c1c(=O)[nH]c(=O)n2C	-	-	.	.	.
C[C@@H]1CN([C@H](C)CO)C(=O)c2cc(NS(C)(=O)=O)ccc2O[C@@H](C)CCCCO[C@H]1CN(C)C(=O)Nc1ccc(C(F)(F)F)cc1	.	.	-	-	-
SMILES	NSD2 inh	UCH37 DUB inh	Casp6 inh	SIRT5 inh	FGF22 binding
COc1ccc2c(c1)c(=O)oc1c(C)c(OC(C)C(=O)N[C@@H](Cc3c[nH]c4ccc(O)cc34)C(=O)O)ccc12 (some centres not stated)	.	-	38.9	-	.
COc1ccc2c3c([nH]c2c1)[C@H](CO)N(CC1CC1)CC31CN(C(=O)C2CCOCC2)C1	.	.	-	.	-
CN(Cc1ccccc1)S(=O)(=O)c1cccc2nsnc12	-	-	-	-	44
C#Cc1ccc([C@H]2C=C(C(=O)N3CCOCC3)O[C@@H](OCC)[C@@H]2CCCO)cc1	.	-	-	-	-
COc1ccc(C(=O)/C=C/c2cccc(OCc3ccccc3)c2)cc1CSCC(=O)O	-	-	44	-	-
CC(C)C#Cc1ccc2c(c1)O[C@H](CN(C)Cc1ccccc1)[C@H](C)CN([C@H](C)CO)S2(=O)=O	.	.	-	16	-
C[C@@H]1CN([C@@H](C)CO)C(=O)c2cccc(NC(=O)Nc3ccc(C(F)(F)F)cc3)c2O[C@@H]1CN(C)Cc1ccncc1	.	.	-	-	-
CC(=O)N(c1ccccc1C)S(=O)(=O)c1ccc(Cl)cc1	-	-	-	.	43
O=C(C[C@H]1CC[C@H]2[C@@H](COC[C@@H](O)CN2Cc2cccc(-c3ccncc3)c2)O1)N1CCOCC1	.	.	-	-	-
C[C@@H]1CCCCO[C@H](CN(C)CC2CCCCC2)[C@H](C)CN([C@H](C)CO)C(=O)c2cc(NC(=O)Nc3cccc4ccccc34)ccc2O1	.	.	-	-	1.3
COc1ccc(Cn2c(C)nc([N+](=O)[O-])c2SCC(=O)O)cc1[N+](=O)[O-]	-	-	-	-	-
COCC(=O)Nc1ccc2c(c1)C(=O)N(C)C[C@@H](OC)[C@H](C)CN(C(=O)C1CCCC1)[C@@H](C)CO2	.	.	.	-	-
C[C@H](CO)N1C[C@H](C)[C@@H](CN(C)C(=O)Nc2ccc(C(F)(F)F)cc2)Oc2ccc(NC(=O)C3CCCCC3)cc2CC1=O	.	.	-	-	-
COc1ccc(-c2[nH]ncc2CN2CCCN(c3ccccc3)CC2)c(F)c1	.	-	-	-	.
O=C(Cc1ccccc1)N/N=C/C=C/c1cccc([N+](=O)[O-])c1	-	.	.	.	.
CC(C)N(C(=O)[C@H]1C[C@H](CC(=O)NC(C)(C)C)C(=O)N2CCc3c([nH]c4cc(-c5ccco5)ccc34)[C@]12C)C(C)C	.	-	-	27	-
CCCCn1c(=O)c(CC(C)=O)nc2ccccc21	-	-	-	-	44.2
COc1ccc2c3c([nH]c2c1)[C@H](CO)N(C(=O)C1CC1)CC31CN(C(=O)c2ccncc2)C1	.	.	-	15	-
CC(C)(C)NC(=O)C(c1ccncc1)N(C(=O)c1csnn1)C1CC1 (configuration not stated)	-	-	.	.	.
C[C@H](CO)N1C[C@H](C)[C@H](CN(C)Cc2cccc(C(F)(F)F)c2)Oc2ncc(C#Cc3ccccc3)cc2C1=O	.	.	-	28.6	-
